System: HeLa
Test: Growth inhibition of human HeLa cells at 50 ug/ml after 72 hrs by spectrophotometric analysis
Assay type: functional
Details: read-out: GI
In short: (§1)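 Normal primary human skin fibroblasts (HSF), HeLa (ECACC 93021013) and T47D (ECACC 85102201) were each seeded at 10⁴ cells/mL. Compounds were predissolved in DMSO and tested at a single 50 µg/mL (about 0.14–0.18 mM). Cultures were incubated at 37 °C, 5% CO₂, 90% humidity for 24, 48 or 72 h, and percent growth inhibition was read spectrophotometrically.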

Compound | inhibition of growth at 50 µg/mL [%]
COc1ccccc1N1CCn2c1nnc(-c1ccco1)c2=O | 80
COc1ccc(N2CCn3c2nnc(-c2ccco2)c3=O)cc1 | 95
O=c1c(-c2ccco2)nnc2n1CCN2c1cccc(Cl)c1 | 95
O=c1c(-c2ccco2)nnc2n1CCN2c1ccc(Cl)cc1 | 90
O=c1c(-c2ccco2)nnc2n1CCN2c1ccc(Cl)c(Cl)c1 | 95
O=c1c(-c2ccco2)nnc2n1CCN2c1c(Cl)cccc1Cl | 95

System: not listed separately
Test: Growth inhibition of human HSF cells at 50 ug/ml after 72 hrs by spectrophotometric analysis
Assay type: cell-based
Details: read-out: GI
In short: as §1

Compound | inhibition at 72 h, 50 ug/ml [%]
COc1ccccc1N1CCn2c1nnc(-c1ccco1)c2=O | 5
COc1ccc(N2CCn3c2nnc(-c2ccco2)c3=O)cc1 | 60
O=c1c(-c2ccco2)nnc2n1CCN2c1cccc(Cl)c1 | 75
O=c1c(-c2ccco2)nnc2n1CCN2c1ccc(Cl)cc1 | 90
O=c1c(-c2ccco2)nnc2n1CCN2c1ccc(Cl)c(Cl)c1 | 80
O=c1c(-c2ccco2)nnc2n1CCN2c1c(Cl)cccc1Cl | 15

System: not listed separately
Test: Growth inhibition of human HSF cells at 50 ug/ml after 48 hrs by spectrophotometric analysis
Assay type: cell-based
Details: read-out: GI
In short: as §1

Compound | inhibition at 48 h, 50 ug/ml [%]
COc1ccccc1N1CCn2c1nnc(-c1ccco1)c2=O | 0
COc1ccc(N2CCn3c2nnc(-c2ccco2)c3=O)cc1 | 50
O=c1c(-c2ccco2)nnc2n1CCN2c1cccc(Cl)c1 | 60
O=c1c(-c2ccco2)nnc2n1CCN2c1ccc(Cl)cc1 | 80
O=c1c(-c2ccco2)nnc2n1CCN2c1ccc(Cl)c(Cl)c1 | 50
O=c1c(-c2ccco2)nnc2n1CCN2c1c(Cl)cccc1Cl | 15

System: HeLa
Test: Growth inhibition of human HeLa cells at 50 ug/ml after 24 hrs by spectrophotometric analysis
Assay type: functional
Details: read-out: GI
In short: as §1

Compound | inhibition of growth at 50 µg/mL [%]
COc1ccccc1N1CCn2c1nnc(-c1ccco1)c2=O | 25
COc1ccc(N2CCn3c2nnc(-c2ccco2)c3=O)cc1 | 80
O=c1c(-c2ccco2)nnc2n1CCN2c1cccc(Cl)c1 | 80
O=c1c(-c2ccco2)nnc2n1CCN2c1ccc(Cl)cc1 | 50
O=c1c(-c2ccco2)nnc2n1CCN2c1ccc(Cl)c(Cl)c1 | 50
O=c1c(-c2ccco2)nnc2n1CCN2c1c(Cl)cccc1Cl | 80

System: T47D
Test: Growth inhibition of human T47D cells at 50 ug/ml after 24 hrs by spectrophotometric analysis
Assay type: functional
Details: read-out: GI
In short: as §1

Compound | inhibition of growth at 50 µg/mL [%]
COc1ccccc1N1CCn2c1nnc(-c1ccco1)c2=O | 0
COc1ccc(N2CCn3c2nnc(-c2ccco2)c3=O)cc1 | 50
O=c1c(-c2ccco2)nnc2n1CCN2c1cccc(Cl)c1 | 20
O=c1c(-c2ccco2)nnc2n1CCN2c1ccc(Cl)cc1 | 0
O=c1c(-c2ccco2)nnc2n1CCN2c1ccc(Cl)c(Cl)c1 | 10
O=c1c(-c2ccco2)nnc2n1CCN2c1c(Cl)cccc1Cl | 10

System: not listed separately
Test: Lipophilicity, log Kw of the compound in methanol-water mixture by RP-HPLC
Assay type: physicochemical
Details: not given
In short: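 Isocratic RP-HPLC on a C18 column (150 × 4.6 mm, 5 µm) at 22 °C, 1 mL/min, DAD detection. Mobile phases were methanol (30–80%), 20% acetate buffer pH 3.5 (0.2 M acetate, pH measured in aqueous solution) and 0.01 M/L octane-1-sulfonic acid sodium salt. log kw was extrapolated with the Snyder–Soczewiński equation.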

Compound | logKw
COc1ccccc1N1CCn2c1nnc(-c1ccco1)c2=O | 2.54
COc1ccc(N2CCn3c2nnc(-c2ccco2)c3=O)cc1 | 2.89
O=c1c(-c2ccco2)nnc2n1CCN2c1cccc(Cl)c1 | 3.45
O=c1c(-c2ccco2)nnc2n1CCN2c1ccc(Cl)cc1 | 3.45
O=c1c(-c2ccco2)nnc2n1CCN2c1ccc(Cl)c(Cl)c1 | 4.01
O=c1c(-c2ccco2)nnc2n1CCN2c1c(Cl)cccc1Cl | 2.97

System: T47D
Test: Growth inhibition of human T47D cells at 50 ug/ml after 48 hrs by spectrophotometric analysis
Assay type: functional
Details: read-out: GI
In short: as §1

Compound | inhibition of growth at 50 µg/mL [%]
COc1ccccc1N1CCn2c1nnc(-c1ccco1)c2=O | 30
COc1ccc(N2CCn3c2nnc(-c2ccco2)c3=O)cc1 | 70
O=c1c(-c2ccco2)nnc2n1CCN2c1cccc(Cl)c1 | 50
O=c1c(-c2ccco2)nnc2n1CCN2c1ccc(Cl)cc1 | 15
O=c1c(-c2ccco2)nnc2n1CCN2c1ccc(Cl)c(Cl)c1 | 20
O=c1c(-c2ccco2)nnc2n1CCN2c1c(Cl)cccc1Cl | 20

System: not listed separately
Test: Growth inhibition of human HSF cells at 50 ug/ml after 24 hrs by spectrophotometric analysis
Assay type: cell-based
Details: read-out: GI
In short: as §1

Compound | inhibition at 24 h, 50 ug/ml [%]
COc1ccccc1N1CCn2c1nnc(-c1ccco1)c2=O | 0
COc1ccc(N2CCn3c2nnc(-c2ccco2)c3=O)cc1 | 10
O=c1c(-c2ccco2)nnc2n1CCN2c1cccc(Cl)c1 | 25
O=c1c(-c2ccco2)nnc2n1CCN2c1ccc(Cl)cc1 | 50
O=c1c(-c2ccco2)nnc2n1CCN2c1ccc(Cl)c(Cl)c1 | 0
O=c1c(-c2ccco2)nnc2n1CCN2c1c(Cl)cccc1Cl | 10

System: HeLa
Test: Growth inhibition of human HeLa cells at 50 ug/ml after 48 hrs by spectrophotometric analysis
Assay type: functional
Details: read-out: GI
In short: as §1

Compound | inhibition of growth at 50 µg/mL [%]
COc1ccccc1N1CCn2c1nnc(-c1ccco1)c2=O | 35
COc1ccc(N2CCn3c2nnc(-c2ccco2)c3=O)cc1 | 80
O=c1c(-c2ccco2)nnc2n1CCN2c1cccc(Cl)c1 | 80
O=c1c(-c2ccco2)nnc2n1CCN2c1ccc(Cl)cc1 | 75
O=c1c(-c2ccco2)nnc2n1CCN2c1ccc(Cl)c(Cl)c1 | 50
O=c1c(-c2ccco2)nnc2n1CCN2c1c(Cl)cccc1Cl | 80

System: T47D
Test: Growth inhibition of human T47D cells at 50 ug/ml after 72 hrs by spectrophotometric analysis
Assay type: functional
Details: read-out: GI
In short: as §1

Compound | inhibition of growth at 50 µg/mL [%]
COc1ccccc1N1CCn2c1nnc(-c1ccco1)c2=O | 70
COc1ccc(N2CCn3c2nnc(-c2ccco2)c3=O)cc1 | 80
O=c1c(-c2ccco2)nnc2n1CCN2c1cccc(Cl)c1 | 80
O=c1c(-c2ccco2)nnc2n1CCN2c1ccc(Cl)cc1 | 15
O=c1c(-c2ccco2)nnc2n1CCN2c1ccc(Cl)c(Cl)c1 | 40
O=c1c(-c2ccco2)nnc2n1CCN2c1c(Cl)cccc1Cl | 25

From ChEMBL document CHEMBL1817573, “Synthesis, structure elucidation, determination of the lipophilicity and identification of antitumour activities in vitro of novel 3-(2-furanyl)-8-aryl-7,8-dihydroimidazo[2,1-c][1,2,4]triazin-4(6H)-ones with a low cytotoxicity towards normal human skin fibroblast cells” (Bioorg Med Chem, 2011)
